According to ChEMBL document CHEMBL1142419, “Antimycobacterial activities of novel 2-(sub)-3-fluoro/nitro-5,12-dihydro-5-oxobenzothiazolo[3,2-a]quinoline-6-carboxylic acid” (Bioorg Med Chem, 2008):
Values after ≈ are worked out from the molar mass of the structure shown.

Tests used:
[1] = test system: Mycobacterium tuberculosis; assay: Antimycobacterial activity against Mycobacterium tuberculosis ATCC 35801 infected in CD1 mouse assessed as bacterial load in lung at 25 mg/kg, ip after 10 days; format: functional; conditions: route intraperitoneal
Summary of the method: (§1)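 Six-week-old female CD-1 mice, six per group, infected intravenously via caudal vein with ~10⁷ viable M. tuberculosis ATCC 35801. Intraperitoneal dosing began 10 days after inoculation and ran 10 days. On day 35 post-infection, spleens and right lungs were removed and homogenized. Serial 10-fold dilutions were plated on 7H10 agar (37 °C, ambient air, 4 weeks). Log CFU compared against vehicle-treated controls.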

[2] = test system: Mycobacterium tuberculosis; assay: Antimycobacterial activity against Mycobacterium tuberculosis ATCC 35801 infected in CD1 mouse assessed as bacterial load in spleen at 25 mg/kg, ip after 10 days; format: functional; conditions: route intraperitoneal; summary of the method: as §1
[3] = test system: Mycobacterium tuberculosis; assay: Antimycobacterial activity against Mycobacterium tuberculosis H37Rv by agar dilution method; format: functional
Summary of the method: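 MIC by agar dilution on Middlebrook 7H11 agar supplemented with OADC, following an NCCLS-like procedure, run in duplicate. The MDR-TB clinical isolate was resistant to isoniazid, rifampicin, ethambutol and ofloxacin.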

[4] = test system: Mycolicibacterium smegmatis; assay: Antimycobacterial activity against Mycobacterium smegmatis MC2 by agar dilution method; format: functional
Summary of the method: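 Agar dilution on Middlebrook 7H11 agar supplemented with OADC, following an NCCLS-like procedure; MIC determined in duplicate against M. smegmatis ATCC 14468 (MC²).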

Vero = assay: Cytotoxicity against african green monkey Vero cells after 72 hrs by MTT assay; format: cell-based; conditions: Chlorocebus sabaeus
Summary of the method: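 Vero mammalian cells were exposed to compounds for 72 h, with testing at 62.5 µg/ml. Viability was read as cellular conversion of MTT to formazan (non-radioactive cell proliferation kit), and IC50 was reported.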

[5] = test system: Mycobacterium tuberculosis; assay: Antimycobacterial activity against Mycobacterium tuberculosis ATCC 35801 infected in CD1 mouse assessed as bacterial load in lung at 50 mg/kg, ip after 10 days; format: functional; conditions: route intraperitoneal; summary of the method: as §1
[6] = test system: Mycobacterium tuberculosis; assay: Antimycobacterial activity against Mycobacterium tuberculosis ATCC 35801 infected in CD1 mouse assessed as bacterial load in spleen at 50 mg/kg, ip after 10 days; format: functional; conditions: route intraperitoneal; summary of the method: as §1
[7] = Inhibition of Mycobacterium smegmatis DNA gyrase supercoiling activity; set-up: species or system Mycolicibacterium smegmatis
Mus musculus [8] = assay: Phototoxicity in Swiss albino mouse assessed as ear thickness at 140 mg/kg, po after 4 hrs of irradiation; format: organism-based; set-up: dose 140 mg/kg, route oral; conditions: in vivo
Summary of the method: (§2)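 Female Swiss albino mice (about 2 months, 20–25 g), fasted at least 18 h, received a single oral gavage of 140 mg/kg. Groups: six per group; lomefloxacin HCl 140 mg/kg; vehicle 0.5% aqueous sodium carboxymethylcellulose at 10 ml/kg. Mice were UV-irradiated for 4 h (about 18 J/cm²). Both ears were scored for erythema, edema and ear thickness (left/right averaged) pre-dose, at end of irradiation, and at about 24, 48, 72 and 96 h. Ear thickness change from baseline was tested by Student's t-tests.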

Mus musculus [9] = assay: Phototoxicity in Swiss albino mouse assessed as ear thickness at 140 mg/kg, po after 24 hrs of irradiation; format: organism-based; set-up: dose 140 mg/kg, route oral; conditions: in vivo; summary of the method: as §2
Mus musculus [10] = assay: Phototoxicity in Swiss albino mouse assessed as ear thickness at 140 mg/kg, po after 48 hrs of irradiation; format: organism-based; set-up: dose 140 mg/kg, route oral; conditions: in vivo; summary of the method: as §2
Mus musculus [11] = assay: Phototoxicity in Swiss albino mouse assessed as ear thickness at 140 mg/kg, po after 72 hrs of irradiation; format: organism-based; set-up: dose 140 mg/kg, route oral; conditions: in vivo; summary of the method: as §2
Mus musculus [12] = assay: Phototoxicity in Swiss albino mouse assessed as ear thickness at 140 mg/kg, po after 96 hrs of irradiation; format: organism-based; set-up: dose 140 mg/kg, route oral; conditions: in vivo; summary of the method: as §2
Mus musculus [13] = assay: Phototoxicity in Swiss albino mouse assessed as erythema incidence at 140 mg/kg, po after 24 hrs of irradiation; format: organism-based; set-up: dose 140 mg/kg, route oral; conditions: in vivo; summary of the method: as §2
Mus musculus [14] = assay: (§3) Phototoxicity in Swiss albino mouse assessed as erythema incidence at 140 mg/kg, po after 48 hrs of irradiation; format: organism-based; set-up: dose 140 mg/kg, route oral; conditions: in vivo; summary of the method: as §2
Mus musculus [15] = assay: as §3; format: organism-based; set-up: dose 140 mg/kg, route oral; conditions: in vivo; summary of the method: as §2; remark: listed apart in the source
Mus musculus [16] = assay: Phototoxicity in Swiss albino mouse assessed as erythema incidence at 140 mg/kg, po after 96 hrs of irradiation; format: organism-based; set-up: dose 140 mg/kg, route oral; conditions: in vivo; summary of the method: as §2
[17] = Selectivity index, ratio of IC50 for african green monkey Vero cells to MIC for Mycobacterium tuberculosis H37Rv; format: functional
Summary of the method: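 Vero cells were exposed for 72 h, with viability read by MTT conversion to formazan to give the IC50. The MIC against H37Rv was by duplicate agar dilution on OADC-supplemented Middlebrook 7H11 agar. Index = Vero IC50 / MIC.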

SMILES	Log10 cfu [1]	Log10 cfu [2]	MIC [3] [µM]	MIC [4] [µM]	IC50 (Vero) [µM]	Log10 cfu [5]	Log10 cfu [6]	IC50 [7] [mg/L]	Activity (Mus musculus [8]) [mm]	Activity (Mus musculus [9]) [mm]	Activity (Mus musculus [10]) [mm]	Activity (Mus musculus [11]) [mm]	Activity (Mus musculus [12]) [mm]	Activity (Mus musculus [13])	Activity (Mus musculus [14])	Activity (Mus musculus [15])	Activity (Mus musculus [16])	Selectivity index [17]
NNC(=O)c1ccncc1 [ISONIAZID]	5.86	4.71	0.36 (≈ 0.0494 µg/mL)	45.6 (≈ 6.25 µg/mL)	> 456	–	–	–	–	–	–	–	–	–	–	–	–	–
CCN(CC)C(=O)C1CCCN(c2cc3c(cc2F)c(=O)c(C(=O)O)c2sc4ccccc4n23)C1 (stereo unspecified)	–	–	0.18 (≈ 0.0892 µg/mL)	3.15 (≈ 1.56 µg/mL)	126	5.21	5.9	40 (≈ 80.7 µM)	0.29	0.29	0.29	0.3	0.28	Non-toxic	Non-toxic	Non-toxic	Non-toxic	1576
COc1c(N2CCNC(C)C2)c(F)cc2c(=O)c(C(=O)O)cn(C3CC3)c12 (stereo unspecified) [GATIFLOXACIN]	–	–	1.04 (≈ 0.39 µg/mL)	2.08 (≈ 0.781 µg/mL)	> 155	6.02	6.92	–	–	–	–	–	–	–	–	–	–	–
